Measurements of several laboratories.
Lines come from different studies, so protocols differ.
F10: Coagulation factor X (F10, Homo sapiens, UniProt P00742)
OfChi-h: Chitinase (OfChi-h, Ostrinia furnacalis, UniProt Q4AE59)
SLC22A12: Solute carrier family 22 member 12 (SLC22A12, Homo sapiens, UniProt Q96S37)
WDR5: WD repeat-containing protein 5 (WDR5, Homo sapiens, UniProt P61964)

Structure (SMILES) | target | test | setting | measurement | value
CC(=O)N[C@H]1Cc2ccc(cc2)OC/C=C/C[C@@H](C(=O)N[C@@H](CCCNC(=N)N)C(=O)c2nc3ccccc3s2)NC(=O)[C@H](CC(C)C)NC1=O | F10 | enzyme activity, inhibitor, absorbance | with preincubation | IC50 | 0.122 µM
CCCCc1ccc(CNc2nc(N(C)C)nc(N(C)C)c2/N=N/c2ccc(Cl)cc2)cc1 | OfChi-h | enzyme activity, inhibitor, fluorescence |  | Ki | 0.0194 µM
C=CS(=O)(=O)c1ccc(Nc2nc(OCC3CCCCC3)c3nc[nH]c3n2)cc1 | Gasdermin-D (GSDMD, Homo sapiens, UniProt P57764) | binding, MST |  | Kd | 36.1 µM
Nc1ncnc2c1ncn2[C@@H]1O[C@H](CO)[C@@H](O)[C@H]1O | SLC22A12 | transporter uptake, inhibitor, radiometric | oocytes | IC50 | > 10000 µM
C[C@@H]1CN(c2ccc(-c3cc(C(=O)NCCOCCOCCOCCOCCOCCOCCNC(=O)/C=C/c4[nH]cc(C(=O)N[C@@H](CC(N)=O)c5ccc(F)c(Cl)c5)c4-c4ccc(Cl)cc4F)ccc3F)cc2NC(=O)c2ccc(F)cc2C(F)(F)F)C[C@H](C)N1C | WDR5 | binding, SPR |  | Kd | 0.0808 µM
CCNC(=O)N1CCN(c2nc(NC3CCN(C(=O)[C@@H](CCc4ccc(OC)cc4)NC(=O)[C@@H]4CCCCN4C(=O)C(=O)C(C)(C)CC)CC3)nc(N(Cc3cnn(C)c3)C3CC3)n2)CC1 | Bromodomain-containing protein 9 (BRD9, Homo sapiens, UniProt Q9H8M2) | binding, SPR |  | Kd | > 10 µM
O=C(NO)c1cncc(OS(=O)(=O)Oc2ccc(-n3ccnc3)cc2)c1 | Histone deacetylase 7 (HDAC7, Homo sapiens, UniProt Q8WUI4) | enzyme activity, inhibitor, fluorescence |  | IC50 | 5.07 µM
C[C@@H]1CN(c2ccc(-c3cc(C(=O)NCCOCCOCCOCCOCCNC(=O)Cn4cc(-c5[nH]cc(C(=O)N[C@@H](CC(N)=O)c6ccc(F)c(Cl)c6)c5-c5ccc(Cl)cc5F)cn4)ccc3F)cc2NC(=O)c2c[nH]c(=O)cc2C(F)(F)F)C[C@H](C)N1C | WDR5 | binding, SPR |  | Kd | 0.0375 µM
CC(=O)N[C@H]1Cc2ccc(cc2)OC/C=C\CNC(=O)C[C@@H](C(=O)N[C@@H](CCCNC(=N)N)C(=O)c2nc3ccccc3s2)NC(=O)[C@H](CC(C)C)NC1=O | F10 | enzyme activity, inhibitor, absorbance | with preincubation | IC50 | 3.18 µM
CN(C)c1nc(NCc2cccc(C(F)(F)F)c2)c(/N=N/c2ccc(Cl)cc2)c(N(C)C)n1 | OfChi-h | enzyme activity, inhibitor, fluorescence |  | IC50 | 0.3 µM
Cn1c(=O)c2c(ncn2C)n(C)c1=O | SLC22A12 | transporter uptake, inhibitor, radiometric | oocytes | IC50 | > 5000 µM
